From publication PMC7416082 (Journal of Inorganic Biochemistry, 2020) come the findings set out here.

The target in data set [1] is T1, human serum albumin (HSA) (Homo sapiens, UniProt P02768). Kind of data set: HSA tryptophan fluorescence quenching. Particulars: for K(HSA), SA-binding constant: Scatchard equation; for % relative fluorescence intensity (I/Io, %) of HSA remaining: λem 340 nm, % of the initial HSA fluorescence; for kq(HSA), SA-quenching constant: τo = 10^−8 s. Type of data set: binding.

Data set [2] in a line: Solubility and stability of the isolated complexes. Type of data set: physicochemical.
Data set [3] addresses T2, bovine serum albumin (BSA) (Bos taurus, UniProt P02769). Nature of the data set: BSA tryptophan fluorescence quenching. Type of data set: binding. Particulars: for K(BSA), SA-binding constant: Scatchard equation; for % relative fluorescence intensity (I/Io, %) of BSA remaining: λem 345 nm, % of the initial BSA fluorescence; for kq(BSA), SA-quenching constant: τo = 10^−8 s.

In the next data set the test system is CT DNA-EB conjugate. Nature of the data set: EB-displacement studies. Type of data set: binding, calf. Particulars: for quenching constant kq (EB-DNA): τo = 23 ns. A digest of the protocol: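 CT DNA pre-bound with ethidium bromide in citrate/NaCl buffer, pH 7.0, at room temperature. Test compound was added from a DMSO stock (≤5% v/v DMSO final), and the decrease in EB-DNA emission at 592 nm was monitored. KSV was obtained by Stern-Volmer analysis. kq was calculated from KSV using a literature EB-DNA lifetime τo = 23 ns.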

For data set [4], the target named is T2, bovine serum albumin (BSA). Kind of data set: BSA competitive studies with site-markers warfarin and ibuprofen. Type of data set: binding. Particulars: for BSA-binding constant K, marker: ibuprofen: presence of ibuprofen; for BSA-binding constant K, marker: warfarin: presence of warfarin; for BSA binding site from competition with site-markers: change of K(BSA) with warfarin / ibuprofen.

Data set [5] addresses T1, human serum albumin (HSA). Kind of data set: HSA competitive studies with site-markers warfarin and ibuprofen. Type of data set: binding. Particulars: for HSA-binding constant K, marker: ibuprofen: presence of ibuprofen; for HSA-binding constant K, marker: warfarin: presence of warfarin.
For the next data set, the system named is CT DNA. Kind of data set: CT DNA binding studies by cyclic voltammetry. Also noted: species or system calf. Particulars: for Epa(f), anodic potential / Epc(f), cathodic potential / Epa(b), anodic potential / Epc(b), cathodic potential: Co(II)/Co(I) couple, DMSO/buffer; for Epa(f), anodic potential / Epc(f), cathodic potential: absence of CT DNA; for Epa(b), anodic potential / Epc(b), cathodic potential: presence of CT DNA; for Kr/Kox, ratio of equilibrium DNA-binding constants of reduced and oxidized form: Eq. S3; for ΔEpa = Epa(b) − Epa(f) / ΔEpc = Epc(b) − Epc(f): shift upon addition of CT DNA.

T1 sequence (P02768 25-609): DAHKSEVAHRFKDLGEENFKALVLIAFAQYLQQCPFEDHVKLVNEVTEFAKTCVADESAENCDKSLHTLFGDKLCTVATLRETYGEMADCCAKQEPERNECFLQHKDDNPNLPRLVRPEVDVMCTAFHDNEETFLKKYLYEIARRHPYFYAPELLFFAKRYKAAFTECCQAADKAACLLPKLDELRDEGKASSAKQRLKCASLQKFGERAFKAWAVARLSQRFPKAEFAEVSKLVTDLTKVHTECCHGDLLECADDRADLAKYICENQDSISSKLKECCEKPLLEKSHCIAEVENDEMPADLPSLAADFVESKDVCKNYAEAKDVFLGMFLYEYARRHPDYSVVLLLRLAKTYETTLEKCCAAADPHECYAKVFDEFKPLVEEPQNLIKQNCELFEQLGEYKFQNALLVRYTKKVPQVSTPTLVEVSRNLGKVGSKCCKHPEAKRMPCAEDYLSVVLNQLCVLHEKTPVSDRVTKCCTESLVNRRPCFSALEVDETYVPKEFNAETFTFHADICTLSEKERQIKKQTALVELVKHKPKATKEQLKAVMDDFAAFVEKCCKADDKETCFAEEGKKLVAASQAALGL
T2 sequence (P02769 25-607): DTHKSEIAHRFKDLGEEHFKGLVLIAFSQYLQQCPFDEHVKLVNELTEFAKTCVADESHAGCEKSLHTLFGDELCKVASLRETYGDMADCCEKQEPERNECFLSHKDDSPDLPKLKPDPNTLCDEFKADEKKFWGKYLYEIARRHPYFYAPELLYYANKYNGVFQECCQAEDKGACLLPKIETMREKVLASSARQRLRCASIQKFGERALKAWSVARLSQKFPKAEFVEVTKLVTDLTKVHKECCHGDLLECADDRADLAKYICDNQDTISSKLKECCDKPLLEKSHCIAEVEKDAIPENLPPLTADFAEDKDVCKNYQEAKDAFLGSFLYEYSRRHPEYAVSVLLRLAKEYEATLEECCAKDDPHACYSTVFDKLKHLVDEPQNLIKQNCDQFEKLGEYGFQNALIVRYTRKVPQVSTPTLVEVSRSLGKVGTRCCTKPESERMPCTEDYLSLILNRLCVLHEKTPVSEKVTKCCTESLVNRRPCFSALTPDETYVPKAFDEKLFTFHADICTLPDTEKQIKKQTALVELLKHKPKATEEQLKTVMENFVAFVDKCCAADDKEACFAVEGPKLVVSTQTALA

In the case of “[Co2(μ-indo-O,O′)2(indo-O)2(bipy)2(μ-H2O)]·3.3MeOH [complex 2]”, in data set [1], the “K(HSA), SA-binding constant” value was 1.20(±0.05) × 10^6 M^−1; the “% relative fluorescence intensity (I/Io, %) of HSA remaining” value came to 5.1%; the “kq(HSA), SA-quenching constant” value is reported as 8.49(±0.25) × 10^13 M^−1 s^−1. Moreover, the Solubility entry in data set [2] is “soluble in DMSO and DMF”. Further, in data set [3], the “K(BSA), SA-binding constant” value is on record as 6.77(±0.26) × 10^5 M^−1; the “% relative fluorescence intensity (I/Io, %) of BSA remaining” value was 7.2%; the “kq(BSA), SA-quenching constant” value is reported as 7.14(±0.12) × 10^13 M^−1 s^−1. For the same substance, in the data set with CT DNA-EB conjugate, the “Stern-Volmer constant KSV (EB-DNA)” value is listed as 1.63(±0.05) × 10^5 M^−1 and the “quenching constant kq (EB-DNA)” value is on record as 7.07(±0.20) × 10^12 M^−1 s^−1. In addition, in data set [4], the “BSA-binding constant K, no marker” value is reported as 6.77(±0.26) × 10^5 M^−1; the “BSA-binding constant K, marker: ibuprofen” value is listed as 3.50(±0.13) × 10^5 M^−1; the “BSA-binding constant K, marker: warfarin” value is reported as 5.48(±0.13) × 10^5 M^−1; the “BSA binding site from competition with site-markers” value was “preference for the Sudlow's site 2 in subdomain IIIA”. Besides, in data set [5], the “HSA-binding constant K, no marker” value was 8.82(±0.30) × 10^5 M^−1; the “HSA-binding constant K, marker: ibuprofen” value was 1.41(±0.09) × 10^5 M^−1; the “HSA-binding constant K, marker: warfarin” value is recorded as 4.62(±0.16) × 10^5 M^−1. For the same substance, in the data set with CT DNA, the “Epa(f), anodic potential” value is reported as −475 mV; the “Epc(f), cathodic potential” value is on record as −712 mV; the “Epa(b), anodic potential” value was −520 mV; the “Epc(b), cathodic potential” value is −675 mV. In addition, in the data set with CT DNA, the “Kr/Kox, ratio of equilibrium DNA-binding constants of reduced and oxidized form” value (“Kr/Kox, ratio … of reduced and oxidized form” for short) was 0.93; the “ΔEpa = Epa(b) − Epa(f)” value was −45 mV; the “ΔEpc = Epc(b) − Epc(f)” value was “+37 mV”.
For the substance “[Co(indo-O)2(H2O)2(μ-Cl)]n·n(MeOH·H2O) [complex 1]”, in data set [1], the “K(HSA), SA-binding constant” value is 7.06(±0.31) × 10^5 M^−1; the “% relative fluorescence intensity (I/Io, %) of HSA remaining” value is on record as 28.8%; the “kq(HSA), SA-quenching constant” value is 9.01(±0.28) × 10^12 M^−1 s^−1. Moreover, the Solubility result in data set [2] is “soluble in DMSO and DMF”. In data set [3], the “K(BSA), SA-binding constant” value was 3.72(±0.12) × 10^5 M^−1; the “% relative fluorescence intensity (I/Io, %) of BSA remaining” value stood at 33.5%; the “kq(BSA), SA-quenching constant” value is 1.04(±0.07) × 10^13 M^−1 s^−1. In addition, in the data set with CT DNA-EB conjugate, the “Stern-Volmer constant KSV (EB-DNA)” value is 1.39(±0.05) × 10^5 M^−1 and the “quenching constant kq (EB-DNA)” value is reported as 6.03(±0.23) × 10^12 M^−1 s^−1. Besides, in data set [4], the “BSA-binding constant K, no marker” value is on record as 3.72(±0.12) × 10^5 M^−1; the “BSA-binding constant K, marker: ibuprofen” value is reported as 1.56(±0.08) × 10^5 M^−1; the “BSA-binding constant K, marker: warfarin” value is 4.50(±0.24) × 10^5 M^−1; the “BSA binding site from competition with site-markers” value is given as “preference for the Sudlow's site 2 in subdomain IIIA”. In data set [5], the “HSA-binding constant K, no marker” value is given as 7.06(±0.31) × 10^5 M^−1; the “HSA-binding constant K, marker: ibuprofen” value was 2.72(±0.10) × 10^5 M^−1; the “HSA-binding constant K, marker: warfarin” value is listed as 4.18(±0.11) × 10^5 M^−1. Besides, in the data set with CT DNA, the “Epa(f), anodic potential” value is −495 mV; the “Epc(f), cathodic potential” value was −690 mV; the “Epa(b), anodic potential” value is −480 mV; the “Epc(b), cathodic potential” value was −700 mV. For the same substance, in the data set with CT DNA, the “Kr/Kox, ratio … of reduced and oxidized form” value is reported as 1.04; the “ΔEpa = Epa(b) − Epa(f)” value is reported as “+15 mV”; the “ΔEpc = Epc(b) − Epc(f)” value was −10 mV.
With [Co(indo-O,O′)2(phen)] [complex 4], in data set [1], the “K(HSA), SA-binding constant” value is on record as 7.37(±0.35) × 10^5 M^−1; the “% relative fluorescence intensity (I/Io, %) of HSA remaining” value came out at 21.2%; the “kq(HSA), SA-quenching constant” value is on record as 1.83(±0.12) × 10^13 M^−1 s^−1. Further, the Solubility result in data set [2] was “soluble in DMSO and DMF”. In addition, in data set [3], the “K(BSA), SA-binding constant” value is reported as 4.27(±0.22) × 10^5 M^−1; the “% relative fluorescence intensity (I/Io, %) of BSA remaining” value amounted to 26.5%; the “kq(BSA), SA-quenching constant” value is reported as 1.37(±0.06) × 10^13 M^−1 s^−1. Further, in the data set with CT DNA-EB conjugate, the “Stern-Volmer constant KSV (EB-DNA)” value is recorded as 1.76(±0.04) × 10^5 M^−1 and the “quenching constant kq (EB-DNA)” value was 7.65(±0.17) × 10^12 M^−1 s^−1. In data set [4], the “BSA-binding constant K, no marker” value is given as 4.27(±0.22) × 10^5 M^−1; the “BSA-binding constant K, marker: ibuprofen” value was 1.19(±0.05) × 10^5 M^−1; the “BSA-binding constant K, marker: warfarin” value was 2.23(±0.08) × 10^5 M^−1. In addition, in data set [5], the “HSA-binding constant K, no marker” value is reported as 1.20(±0.05) × 10^6 M^−1; the “HSA-binding constant K, marker: ibuprofen” value is listed as 3.42(±0.11) × 10^5 M^−1; the “HSA-binding constant K, marker: warfarin” value was 5.72(±0.18) × 10^5 M^−1. Further, the “HSA binding site from competition with site-markers” value in data set [5] (change of K(HSA) with warfarin / ibuprofen) was “evident preference for the Sudlow's site 2 in subdomain IIIA”. In the data set with CT DNA, the “Epa(f), anodic potential” value is −440 mV; the “Epc(f), cathodic potential” value is given as −720 mV; the “Epa(b), anodic potential” value is −500 mV; the “Epc(b), cathodic potential” value was −680 mV. In the data set on CT DNA, the “Kr/Kox, ratio … of reduced and oxidized form” value came to 0.84; the “ΔEpa = Epa(b) − Epa(f)” value is given as −60 mV; the “ΔEpc = Epc(b) − Epc(f)” value is given as “+40 mV”.
